Measurements as given in ChEMBL document CHEMBL3608301, “Phenolic Compounds from Atriplex littoralis and Their Radiation-Mitigating Activity” (J Nat Prod, 2015).

Legend:
PBL [1] = test: Radioprotective activity in 2-Gy gamma irradiated human PBL assessed as frequency of micronuclei at 4 uM treated for 2 to 19 hrs followed by compound washout measured after 72 hrs by cytochalasin-B-blocked micronucleus assay relative to control; type: functional
In short: (§1)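 Venous blood from five healthy male volunteers was γ-irradiated at 2 Gy (0.45 Gy/min) at room temperature and cultured. Compounds (0.8−7.4 μM final) were added 2 to 19 h after irradiation, at 37 °C. Cultures were then rinsed and moved to fresh RPMI 1640 for 72 h. Cytokinesis-block micronucleus assay: ≥1000 binucleated cells scored per sample (Countryman–Heddle criteria). Controls were non-treated irradiated cultures; one-way ANOVA with Tukey test.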

PBL [2] = test: Radioprotective activity in 2-Gy gamma irradiated human PBL assessed as incidence of micronuclei in binucleated cells at 4 uM treated for 2 to 19 hrs followed by compound washout measured after 72 hrs by cytochalasin-B-blocked micronucleus assay (reference value: 1.2 +/- 0.03); type: functional; in short: as §1
PBL [3] = test: Radioprotective activity in 2-Gy gamma irradiated human PBL assessed as binucleated cells with micronuclei at 1 uM treated for 2 to 19 hrs followed by compound washout measured after 72 hrs by cytochalasin-B-blocked micronucleus assay (reference value: 15.5 +/- 0.6%); type: functional; in short: as §1
PBL [4] = test: Toxicity in 2-Gy gamma irradiated human PBL assessed as cytokinesis-block proliferation index at 1 uM treated for 2 to 19 hrs followed by compound washout measured after 72 hrs (reference value: 1.6 +/- 0.1); type: cell-based
PBL [5] = test: Radioprotective activity in 2-Gy gamma irradiated human PBL assessed as incidence of micronuclei in 1000 binucleated cells at 1 uM treated for 2 to 19 hrs followed by compound washout measured after 72 hrs by cytochalasin-B-blocked micronucleus assay (reference value: 183 +/- 9.6); type: functional; in short: as §1
PBL [6] = test: Radioprotective activity in 2-Gy gamma irradiated human PBL assessed as frequency of micronuclei at 2 uM treated for 2 to 19 hrs followed by compound washout measured after 72 hrs by cytochalasin-B-blocked micronucleus assay relative to control; type: functional; in short: as §1
PBL [7] = test: Radioprotective activity in 2-Gy gamma irradiated human PBL assessed as binucleated cells with micronuclei at 2 uM treated for 2 to 19 hrs followed by compound washout measured after 72 hrs by cytochalasin-B-blocked micronucleus assay (reference value: 15.5 +/- 0.6%); type: functional; in short: as §1
PBL [8] = test: Radioprotective activity in 2-Gy gamma irradiated human PBL assessed as incidence of micronuclei in binucleated cells at 1 uM treated for 2 to 19 hrs followed by compound washout measured after 72 hrs by cytochalasin-B-blocked micronucleus assay (reference value: 1.2 +/- 0.03); type: functional; in short: as §1
PBL [9] = test: Radioprotective activity in 2-Gy gamma irradiated human PBL assessed as incidence of micronuclei in 1000 binucleated cells at 4 uM treated for 2 to 19 hrs followed by compound washout measured after 72 hrs by cytochalasin-B-blocked micronucleus assay (reference value: 183 +/- 9.6); type: functional; in short: as §1
PBL [10] = test: Radioprotective activity in 2-Gy gamma irradiated human PBL assessed as incidence of micronuclei in binucleated cells at 2 uM treated for 2 to 19 hrs followed by compound washout measured after 72 hrs by cytochalasin-B-blocked micronucleus assay (reference value: 1.2 +/- 0.03); type: functional; in short: as §1
PBL [11] = test: Toxicity in 2-Gy gamma irradiated human PBL assessed as cytokinesis-block proliferation index at 4 uM treated for 2 to 19 hrs followed by compound washout measured after 72 hrs (reference value: 1.6 +/- 0.1); type: cell-based
PBL [12] = test: Radioprotective activity in 2-Gy gamma irradiated human PBL assessed as binucleated cells with micronuclei at 4 uM treated for 2 to 19 hrs followed by compound washout measured after 72 hrs by cytochalasin-B-blocked micronucleus assay (reference value: 15.5 +/- 0.6%); type: functional; in short: as §1
PBL [13] = test: Radioprotective activity in 2-Gy gamma irradiated human PBL assessed as incidence of micronuclei in 1000 binucleated cells at 2 uM treated for 2 to 19 hrs followed by compound washout measured after 72 hrs by cytochalasin-B-blocked micronucleus assay (reference value: 183 +/- 9.6); type: functional; in short: as §1
PBL [14] = test: Radioprotective activity in 2-Gy gamma irradiated human PBL assessed as frequency of micronuclei at 1 uM treated for 2 to 19 hrs followed by compound washout measured after 72 hrs by cytochalasin-B-blocked micronucleus assay relative to control; type: functional; in short: as §1
PBL [15] = test: Toxicity in 2-Gy gamma irradiated human PBL assessed as cytokinesis-block proliferation index at 2 uM treated for 2 to 19 hrs followed by compound washout measured after 72 hrs (reference value: 1.6 +/- 0.1); type: cell-based
PBL [16] = test: Toxicity in 2-Gy gamma irradiated human PBL assessed as cytokinesis-block proliferation index at 0.8 uM treated for 2 to 19 hrs followed by compound washout measured after 72 hrs (reference value: 1.6 +/- 0.1); type: cell-based
PBL [17] = test: Radioprotective activity in 2-Gy gamma irradiated human PBL assessed as incidence of micronuclei in 1000 binucleated cells at 1.5 uM treated for 2 to 19 hrs followed by compound washout measured after 72 hrs by cytochalasin-B-blocked micronucleus assay (reference value: 183 +/- 9.6); type: functional; in short: as §1
PBL [18] = test: Toxicity in 2-Gy gamma irradiated human PBL assessed as cytokinesis-block proliferation index at 3.1 uM treated for 2 to 19 hrs followed by compound washout measured after 72 hrs (reference value: 1.6 +/- 0.1); type: cell-based
PBL [19] = test: Toxicity in 2-Gy gamma irradiated human PBL assessed as cytokinesis-block proliferation index at 1.5 uM treated for 2 to 19 hrs followed by compound washout measured after 72 hrs (reference value: 1.6 +/- 0.1); type: cell-based
PBL [20] = test: Radioprotective activity in 2-Gy gamma irradiated human PBL assessed as incidence of micronuclei in binucleated cells at 0.8 uM treated for 2 to 19 hrs followed by compound washout measured after 72 hrs by cytochalasin-B-blocked micronucleus assay (reference value: 1.2 +/- 0.03); type: functional; in short: as §1
PBL [21] = test: Radioprotective activity in 2-Gy gamma irradiated human PBL assessed as frequency of micronuclei at 3.1 uM treated for 2 to 19 hrs followed by compound washout measured after 72 hrs by cytochalasin-B-blocked micronucleus assay relative to control; type: functional; in short: as §1
PBL [22] = test: Radioprotective activity in 2-Gy gamma irradiated human PBL assessed as binucleated cells with micronuclei at 3.1 uM treated for 2 to 19 hrs followed by compound washout measured after 72 hrs by cytochalasin-B-blocked micronucleus assay (reference value: 15.5 +/- 0.6%); type: functional; in short: as §1
PBL [23] = test: Radioprotective activity in 2-Gy gamma irradiated human PBL assessed as incidence of micronuclei in binucleated cells at 3.1 uM treated for 2 to 19 hrs followed by compound washout measured after 72 hrs by cytochalasin-B-blocked micronucleus assay (reference value: 1.2 +/- 0.03); type: functional; in short: as §1
PBL [24] = test: Radioprotective activity in 2-Gy gamma irradiated human PBL assessed as binucleated cells with micronuclei at 0.8 uM treated for 2 to 19 hrs followed by compound washout measured after 72 hrs by cytochalasin-B-blocked micronucleus assay (reference value: 15.5 +/- 0.6%); type: functional; in short: as §1
PBL [25] = test: Radioprotective activity in 2-Gy gamma irradiated human PBL assessed as binucleated cells with micronuclei at 1.5 uM treated for 2 to 19 hrs followed by compound washout measured after 72 hrs by cytochalasin-B-blocked micronucleus assay (reference value: 15.5 +/- 0.6%); type: functional; in short: as §1
PBL [26] = test: Radioprotective activity in 2-Gy gamma irradiated human PBL assessed as incidence of micronuclei in 1000 binucleated cells at 0.8 uM treated for 2 to 19 hrs followed by compound washout measured after 72 hrs by cytochalasin-B-blocked micronucleus assay (reference value: 183 +/- 9.6); type: functional; in short: as §1
PBL [27] = test: Radioprotective activity in 2-Gy gamma irradiated human PBL assessed as incidence of micronuclei in binucleated cells at 1.5 uM treated for 2 to 19 hrs followed by compound washout measured after 72 hrs by cytochalasin-B-blocked micronucleus assay (reference value: 1.2 +/- 0.03); type: functional; in short: as §1
PBL [28] = test: Radioprotective activity in 2-Gy gamma irradiated human PBL assessed as frequency of micronuclei at 0.8 uM treated for 2 to 19 hrs followed by compound washout measured after 72 hrs by cytochalasin-B-blocked micronucleus assay relative to control; type: functional; in short: as §1
PBL [29] = test: Radioprotective activity in 2-Gy gamma irradiated human PBL assessed as incidence of micronuclei in 1000 binucleated cells at 3.1 uM treated for 2 to 19 hrs followed by compound washout measured after 72 hrs by cytochalasin-B-blocked micronucleus assay (reference value: 183 +/- 9.6); type: functional; in short: as §1
PBL [30] = test: Radioprotective activity in 2-Gy gamma irradiated human PBL assessed as frequency of micronuclei at 1.5 uM treated for 2 to 19 hrs followed by compound washout measured after 72 hrs by cytochalasin-B-blocked micronucleus assay relative to control; type: functional; in short: as §1
PBL [31] = test: Radioprotective activity in 2-Gy gamma irradiated human PBL assessed as incidence of micronuclei in binucleated cells at 3 uM treated for 2 to 19 hrs followed by compound washout measured after 72 hrs by cytochalasin-B-blocked micronucleus assay (reference value: 1.2 +/- 0.03); type: functional; in short: as §1
PBL [32] = test: Radioprotective activity in 2-Gy gamma irradiated human PBL assessed as frequency of micronuclei at 3 uM treated for 2 to 19 hrs followed by compound washout measured after 72 hrs by cytochalasin-B-blocked micronucleus assay relative to control; type: functional; in short: as §1
PBL [33] = test: Radioprotective activity in 2-Gy gamma irradiated human PBL assessed as binucleated cells with micronuclei at 3 uM treated for 2 to 19 hrs followed by compound washout measured after 72 hrs by cytochalasin-B-blocked micronucleus assay (reference value: 15.5 +/- 0.6%); type: functional; in short: as §1
PBL [34] = test: Radioprotective activity in 2-Gy gamma irradiated human PBL assessed as incidence of micronuclei in 1000 binucleated cells at 3 uM treated for 2 to 19 hrs followed by compound washout measured after 72 hrs by cytochalasin-B-blocked micronucleus assay (reference value: 183 +/- 9.6); type: functional; in short: as §1
PBL [35] = test: Toxicity in 2-Gy gamma irradiated human PBL assessed as cytokinesis-block proliferation index at 3 uM treated for 2 to 19 hrs followed by compound washout measured after 72 hrs (reference value: 1.6 +/- 0.1); type: cell-based

COc1cc(-c2oc3cc(O)c(OC)c(O)c3c(=O)c2O[C@@H]2O[C@H](CO)[C@@H](O)[C@H](O)[C@H]2O)ccc1O
Activity (PBL [1]): 80.9%
Activity (PBL [2]): 1.2
Activity (PBL [3]): 12.1%
Activity (PBL [4]): 1.6
Activity (PBL [5]): 141.8
Activity (PBL [6]): 76.1%
Activity (PBL [7]): 11.7%
Activity (PBL [8]): 1.2
Activity (PBL [9]): 148
Activity (PBL [10]): 1.2
Activity (PBL [11]): 1.6
Activity (PBL [12]): 12.3%
Activity (PBL [13]): 139.3
Activity (PBL [14]): 77.5%
Activity (PBL [15]): 1.6

COc1cc(-c2oc3cc4c(c(O)c3c(=O)c2O[C@@H]2O[C@H](CO)[C@@H](O)[C@H](O)[C@H]2O[C@@H]2O[C@@H](C)[C@H](O)[C@@H](O)[C@H]2O)OCO4)ccc1O
Activity (PBL [16]): 1.7
Activity (PBL [17]): 170.9
Activity (PBL [18]): 1.8
Activity (PBL [19]): 1.7
Activity (PBL [20]): 1.2
Activity (PBL [21]): 95.8%
Activity (PBL [22]): 14.3%
Activity (PBL [23]): 1.2
Activity (PBL [24]): 14.4%
Activity (PBL [25]): 14.1%
Activity (PBL [26]): 172
Activity (PBL [27]): 1.2
Activity (PBL [28]): 94%
Activity (PBL [29]): 175.3
Activity (PBL [30]): 93.4%

CO[C@@]12[C@H](COC(N)=O)C3=C(C(=O)C(C)=C(N)C3=O)N1C[C@@H]1N[C@@H]12 [MITOMYCIN]
Activity (PBL [31]): 1.3
Activity (PBL [32]): 123.5%
Activity (PBL [33]): 17.9%
Activity (PBL [34]): 226.1
Activity (PBL [35]): 1.6
